Measured values: ChEMBL document CHEMBL4316640, “Taichunins A-D, Norditerpenes from Aspergillus taichungensis (IBT 19404)” (J Nat Prod, 2019)
Calls of active or inactive are those of the source. The calls are words filed in the database; no cut-off is given here.

target: Ubiquitin carboxyl-terminal hydrolase 7 (Homo sapiens) (UniProt Q93009); assay: Inhibition of USP7 (unknown origin); conditions: not given
Sequence (Q93009 whole entry, looked up): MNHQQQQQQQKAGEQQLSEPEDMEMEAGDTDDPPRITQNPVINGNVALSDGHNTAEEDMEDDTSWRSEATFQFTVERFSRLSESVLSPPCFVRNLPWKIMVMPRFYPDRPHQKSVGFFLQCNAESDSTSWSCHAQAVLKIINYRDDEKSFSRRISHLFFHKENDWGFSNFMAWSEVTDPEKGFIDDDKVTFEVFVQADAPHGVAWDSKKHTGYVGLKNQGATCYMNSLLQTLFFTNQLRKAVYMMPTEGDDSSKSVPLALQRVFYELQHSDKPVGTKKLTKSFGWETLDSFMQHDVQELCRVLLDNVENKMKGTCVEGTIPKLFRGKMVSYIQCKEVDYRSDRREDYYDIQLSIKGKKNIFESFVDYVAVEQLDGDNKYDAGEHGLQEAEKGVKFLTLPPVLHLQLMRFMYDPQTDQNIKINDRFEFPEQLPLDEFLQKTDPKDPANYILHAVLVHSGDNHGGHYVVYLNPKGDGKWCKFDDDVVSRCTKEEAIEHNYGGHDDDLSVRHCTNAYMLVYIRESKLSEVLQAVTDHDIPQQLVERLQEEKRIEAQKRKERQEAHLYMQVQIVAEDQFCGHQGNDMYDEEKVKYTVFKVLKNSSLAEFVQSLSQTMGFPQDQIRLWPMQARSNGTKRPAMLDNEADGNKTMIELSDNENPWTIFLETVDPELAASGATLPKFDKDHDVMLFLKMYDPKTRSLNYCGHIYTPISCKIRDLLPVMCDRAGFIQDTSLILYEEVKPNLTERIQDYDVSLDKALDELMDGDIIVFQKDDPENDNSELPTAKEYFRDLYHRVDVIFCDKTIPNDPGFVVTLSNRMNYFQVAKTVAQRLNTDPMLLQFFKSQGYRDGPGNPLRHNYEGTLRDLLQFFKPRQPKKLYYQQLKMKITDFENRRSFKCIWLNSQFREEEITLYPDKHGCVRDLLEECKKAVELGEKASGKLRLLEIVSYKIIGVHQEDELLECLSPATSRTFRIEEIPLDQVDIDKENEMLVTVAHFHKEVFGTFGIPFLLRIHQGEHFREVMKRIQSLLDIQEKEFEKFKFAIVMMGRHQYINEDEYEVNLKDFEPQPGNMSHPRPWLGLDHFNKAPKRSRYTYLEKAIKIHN

**Q.** With `C=C[C@]1(C)CC2=C(O)C(=O)C3=C(CCCC3(C)C)C2=CC1=O` as the molecule, how does the inhibition read?
**A.** The inhibition was “inactive”.

**Q.** `C=C[C@@]1(C)CCC2=C(C(=O)O[C@]23CCCC(C)(C)[C@@H]3C(=O)O[C@@H]2O[C@H](CO)[C@@H](O)[C@H](O)[C@H]2O)[C@@H]1O` was tested. Which inhibition did it give?
**A.** The inhibition was “inactive”.

**Q.** Which inhibition does the source give for `C=C[C@@]1(C)CCC2=C(C(=O)O[C@]23CCCC(C)(C)[C@@H]3C(=O)O)[C@@H]1O` here?
**A.** The inhibition was “inactive”.

**Q.** With `C=C[C@]1(C)C=C2[C@@H](O)[C@@]3(O)OC(=O)[C@@]4(CCCC(C)(C)[C@H]34)[C@@]2(O)CC1` as the molecule, how does the inhibition read?
**A.** The inhibition was “inactive”.

**Q.** `C=C[C@]1(C)C=C2C(=O)O[C@@]34CCCC(C)(C)[C@@H]3C(=O)O[C@@]24CC1` was tested. Which inhibition did it give?
**A.** Its inhibition is “inactive”.

system: Proteasome; assay: Inhibition of proteasome (unknown origin); assay type: subcellular; conditions: Homo sapiens

**Q.** With `C=C[C@]1(C)CC2=C(O)C(=O)C3=C(CCCC3(C)C)C2=CC1=O` as the molecule, how does the inhibition read?
**A.** The inhibition was “inactive”.

**Q.** `C=C[C@@]1(C)CCC2=C(C(=O)O[C@]23CCCC(C)(C)[C@@H]3C(=O)O[C@@H]2O[C@H](CO)[C@@H](O)[C@H](O)[C@H]2O)[C@@H]1O` was tested. Which inhibition did it give?
**A.** Its inhibition is “inactive”.

**Q.** For `C=C[C@@]1(C)CCC2=C(C(=O)O[C@]23CCCC(C)(C)[C@@H]3C(=O)O)[C@@H]1O`, which inhibition is on record?
**A.** The inhibition was “inactive”.

**Q.** How did the inhibition turn out when `C=C[C@]1(C)C=C2[C@@H](O)[C@@]3(O)OC(=O)[C@@]4(CCCC(C)(C)[C@H]34)[C@@]2(O)CC1` was run?
**A.** Its inhibition is “inactive”.

**Q.** For `C=C[C@]1(C)C=C2C(=O)O[C@@]34CCCC(C)(C)[C@@H]3C(=O)O[C@@]24CC1`, which inhibition is on record?
**A.** The inhibition was “inactive”.

target: Tumour suppressor p53/oncoprotein Mdm2 (Homo sapiens) (UniProt P04637+Q00987); assay: Inhibition of p53/Mdm2 interaction (unknown origin); assay type: protein assay; conditions: not given
Sequence (P04637 whole entry, looked up): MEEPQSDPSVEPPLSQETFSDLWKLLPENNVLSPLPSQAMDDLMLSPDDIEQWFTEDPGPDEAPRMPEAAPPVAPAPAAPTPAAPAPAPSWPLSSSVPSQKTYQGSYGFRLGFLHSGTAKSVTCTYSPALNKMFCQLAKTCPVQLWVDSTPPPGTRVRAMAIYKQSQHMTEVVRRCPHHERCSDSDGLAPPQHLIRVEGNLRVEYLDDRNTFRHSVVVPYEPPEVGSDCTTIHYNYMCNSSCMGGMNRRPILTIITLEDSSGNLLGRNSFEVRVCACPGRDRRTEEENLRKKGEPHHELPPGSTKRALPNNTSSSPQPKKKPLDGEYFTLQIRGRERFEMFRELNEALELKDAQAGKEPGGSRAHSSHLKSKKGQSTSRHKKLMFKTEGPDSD
Sequence (Q00987 whole entry, looked up): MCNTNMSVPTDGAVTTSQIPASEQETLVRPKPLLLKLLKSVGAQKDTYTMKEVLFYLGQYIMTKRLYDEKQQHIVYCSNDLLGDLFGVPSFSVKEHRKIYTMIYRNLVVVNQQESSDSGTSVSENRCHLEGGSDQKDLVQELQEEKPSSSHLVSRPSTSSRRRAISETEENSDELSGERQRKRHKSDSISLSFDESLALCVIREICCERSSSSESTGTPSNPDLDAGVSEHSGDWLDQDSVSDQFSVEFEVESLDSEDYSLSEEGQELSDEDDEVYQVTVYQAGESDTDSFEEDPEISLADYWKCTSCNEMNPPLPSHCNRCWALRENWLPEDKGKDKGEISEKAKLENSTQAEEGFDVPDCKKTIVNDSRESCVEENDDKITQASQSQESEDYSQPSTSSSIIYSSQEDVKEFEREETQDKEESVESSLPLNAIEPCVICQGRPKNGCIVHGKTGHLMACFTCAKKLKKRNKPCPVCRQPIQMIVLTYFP

**Q.** Which inhibition does the source give for `C=C[C@]1(C)CC2=C(O)C(=O)C3=C(CCCC3(C)C)C2=CC1=O` here?
**A.** Its inhibition is “inactive”.

**Q.** How did the inhibition turn out when `C=C[C@@]1(C)CCC2=C(C(=O)O[C@]23CCCC(C)(C)[C@@H]3C(=O)O[C@@H]2O[C@H](CO)[C@@H](O)[C@H](O)[C@H]2O)[C@@H]1O` was run?
**A.** Its inhibition is “inactive”.

**Q.** With `C=C[C@@]1(C)CCC2=C(C(=O)O[C@]23CCCC(C)(C)[C@@H]3C(=O)O)[C@@H]1O` as the molecule, how does the inhibition read?
**A.** Its inhibition is “inactive”.

**Q.** `C=C[C@]1(C)C=C2[C@@H](O)[C@@]3(O)OC(=O)[C@@]4(CCCC(C)(C)[C@H]34)[C@@]2(O)CC1` was tested. Which inhibition did it give?
**A.** Its inhibition is “inactive”.

**Q.** With `C=C[C@]1(C)C=C2C(=O)O[C@@]34CCCC(C)(C)[C@@H]3C(=O)O[C@@]24CC1` as the molecule, how does the inhibition read?
**A.** Its inhibition is “inactive”.

target: T1, Ubiquitin-like modifier-activating enzyme 1 (Homo sapiens) (UniProt P22314); assay: Inhibition of Ubiquitin/Ubiquitin-activating enzyme E1 (unknown origin); conditions: not given
T1 sequence (whole entry): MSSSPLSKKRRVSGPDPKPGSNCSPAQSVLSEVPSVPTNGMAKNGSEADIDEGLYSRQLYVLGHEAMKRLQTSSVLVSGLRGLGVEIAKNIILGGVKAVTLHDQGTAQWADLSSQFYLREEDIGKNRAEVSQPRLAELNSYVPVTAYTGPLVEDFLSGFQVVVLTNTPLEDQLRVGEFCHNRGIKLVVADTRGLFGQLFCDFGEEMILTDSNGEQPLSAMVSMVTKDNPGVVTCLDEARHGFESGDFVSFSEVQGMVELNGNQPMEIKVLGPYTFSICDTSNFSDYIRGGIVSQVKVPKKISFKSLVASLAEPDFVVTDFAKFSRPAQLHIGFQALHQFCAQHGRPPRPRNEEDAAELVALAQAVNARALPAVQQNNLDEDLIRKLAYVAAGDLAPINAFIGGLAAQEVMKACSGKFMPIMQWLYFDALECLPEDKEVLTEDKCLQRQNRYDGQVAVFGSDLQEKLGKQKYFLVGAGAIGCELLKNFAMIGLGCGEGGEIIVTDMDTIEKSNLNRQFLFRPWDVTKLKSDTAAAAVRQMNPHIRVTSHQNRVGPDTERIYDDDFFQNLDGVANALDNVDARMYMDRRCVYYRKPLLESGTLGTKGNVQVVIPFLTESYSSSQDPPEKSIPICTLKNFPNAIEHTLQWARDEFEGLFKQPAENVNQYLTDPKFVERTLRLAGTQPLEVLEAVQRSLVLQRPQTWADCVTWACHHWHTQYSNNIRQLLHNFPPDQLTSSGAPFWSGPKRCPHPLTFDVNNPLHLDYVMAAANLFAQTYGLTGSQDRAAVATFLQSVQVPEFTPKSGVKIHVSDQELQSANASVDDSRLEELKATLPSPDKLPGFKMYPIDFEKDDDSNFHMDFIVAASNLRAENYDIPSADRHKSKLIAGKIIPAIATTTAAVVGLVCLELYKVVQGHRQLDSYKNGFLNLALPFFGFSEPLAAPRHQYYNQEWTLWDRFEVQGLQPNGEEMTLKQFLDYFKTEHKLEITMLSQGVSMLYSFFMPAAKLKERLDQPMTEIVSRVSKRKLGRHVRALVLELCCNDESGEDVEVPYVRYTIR

**Q.** With `C=C[C@]1(C)CC2=C(O)C(=O)C3=C(CCCC3(C)C)C2=CC1=O` as the molecule, how does the inhibition read?
**A.** Its inhibition is “inactive”.

**Q.** With `C=C[C@@]1(C)CCC2=C(C(=O)O[C@]23CCCC(C)(C)[C@@H]3C(=O)O[C@@H]2O[C@H](CO)[C@@H](O)[C@H](O)[C@H]2O)[C@@H]1O` as the molecule, how does the inhibition read?
**A.** Its inhibition is “inactive”.

**Q.** How did the inhibition turn out when `C=C[C@@]1(C)CCC2=C(C(=O)O[C@]23CCCC(C)(C)[C@@H]3C(=O)O)[C@@H]1O` was run?
**A.** The inhibition was “inactive”.

**Q.** Which inhibition does the source give for `C=C[C@]1(C)C=C2[C@@H](O)[C@@]3(O)OC(=O)[C@@]4(CCCC(C)(C)[C@H]34)[C@@]2(O)CC1` here?
**A.** Its inhibition is “inactive”.

**Q.** With `C=C[C@]1(C)C=C2C(=O)O[C@@]34CCCC(C)(C)[C@@H]3C(=O)O[C@@]24CC1` as the molecule, how does the inhibition read?
**A.** The inhibition was “inactive”.

system: HeLa; assay: Cytotoxicity in human HeLa cells at 50 uM incubated for 3 days by MTT assay; assay type: functional, cell-based; conditions: not given
How it was run: (§1)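 HeLa cells; daunorubicin run alongside as the positive control.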

**Q.** `C=C[C@]1(C)CC2=C(O)C(=O)C3=C(CCCC3(C)C)C2=CC1=O` was tested. Which Activity did it give?
**A.** The Activity was “inactive”.

**Q.** How did the Activity turn out when `C=C[C@@]1(C)CCC2=C(C(=O)O[C@]23CCCC(C)(C)[C@@H]3C(=O)O[C@@H]2O[C@H](CO)[C@@H](O)[C@H](O)[C@H]2O)[C@@H]1O` was run?
**A.** Its Activity is “inactive”.

**Q.** With `C=C[C@@]1(C)CCC2=C(C(=O)O[C@]23CCCC(C)(C)[C@@H]3C(=O)O)[C@@H]1O` as the molecule, how does the Activity read?
**A.** The Activity was “inactive”.

**Q.** With `C=C[C@]1(C)C=C2[C@@H](O)[C@@]3(O)OC(=O)[C@@]4(CCCC(C)(C)[C@H]34)[C@@]2(O)CC1` as the molecule, how does the Activity read?
**A.** The Activity was “inactive”.

system: HeLa; assay: Cytotoxicity in human HeLa cells incubated for 3 days by MTT assay; assay type: functional, cell-based; conditions: 72 h; how it was run: as §1

**Q.** With `C=C[C@]1(C)C=C2C(=O)O[C@@]34CCCC(C)(C)[C@@H]3C(=O)O[C@@]24CC1` as the molecule, how does the IC50 read?
**A.** The IC50 was 4.5 µM.

system: Osteoclast; assay: Inhibition of RANKL-induced formation of multinuclear osteoclasts (unknown origin); assay type: functional, cell-based; conditions: not given

**Q.** For `C=C[C@]1(C)CC2=C(O)C(=O)C3=C(CCCC3(C)C)C2=CC1=O`, which inhibition is on record?
**A.** The inhibition was “inactive”.

**Q.** For `C=C[C@@]1(C)CCC2=C(C(=O)O[C@]23CCCC(C)(C)[C@@H]3C(=O)O[C@@H]2O[C@H](CO)[C@@H](O)[C@H](O)[C@H]2O)[C@@H]1O`, which inhibition is on record?
**A.** The inhibition was “inactive”.

**Q.** For `C=C[C@@]1(C)CCC2=C(C(=O)O[C@]23CCCC(C)(C)[C@@H]3C(=O)O)[C@@H]1O`, which inhibition is on record?
**A.** The inhibition was “inactive”.

**Q.** Which inhibition does the source give for `C=C[C@]1(C)C=C2[C@@H](O)[C@@]3(O)OC(=O)[C@@]4(CCCC(C)(C)[C@H]34)[C@@]2(O)CC1` here?
**A.** The inhibition was “inactive”.

**Q.** Which inhibition does the source give for `C=C[C@]1(C)C=C2C(=O)O[C@@]34CCCC(C)(C)[C@@H]3C(=O)O[C@@]24CC1` here?
**A.** The inhibition was “inactive”.

system: Macrophage; assay: Inhibition of cholesterol ester accumulation in macrophages (unknown origin); assay type: functional, cell-based; conditions: not given

**Q.** With `C=C[C@]1(C)CC2=C(O)C(=O)C3=C(CCCC3(C)C)C2=CC1=O` as the molecule, how does the inhibition read?
**A.** The inhibition was “inactive”.

**Q.** Which inhibition does the source give for `C=C[C@@]1(C)CCC2=C(C(=O)O[C@]23CCCC(C)(C)[C@@H]3C(=O)O[C@@H]2O[C@H](CO)[C@@H](O)[C@H](O)[C@H]2O)[C@@H]1O` here?
**A.** The inhibition was “inactive”.

**Q.** How did the inhibition turn out when `C=C[C@@]1(C)CCC2=C(C(=O)O[C@]23CCCC(C)(C)[C@@H]3C(=O)O)[C@@H]1O` was run?
**A.** Its inhibition is “inactive”.

**Q.** For `C=C[C@]1(C)C=C2[C@@H](O)[C@@]3(O)OC(=O)[C@@]4(CCCC(C)(C)[C@H]34)[C@@]2(O)CC1`, which inhibition is on record?
**A.** Its inhibition is “inactive”.

**Q.** How did the inhibition turn out when `C=C[C@]1(C)C=C2C(=O)O[C@@]34CCCC(C)(C)[C@@H]3C(=O)O[C@@]24CC1` was run?
**A.** The inhibition was “inactive”.

target: Ubiquitin-conjugating enzyme E2 N/Ubiquitin-conjugating enzyme E2 variant 1 (Homo sapiens) (UniProt Q13404+P61088); assay: Inhibition of Ubc13/Uev1A interaction (unknown origin); assay type: protein assay; conditions: not given

**Q.** With `C=C[C@]1(C)CC2=C(O)C(=O)C3=C(CCCC3(C)C)C2=CC1=O` as the molecule, how does the inhibition read?
**A.** The inhibition was “inactive”.

**Q.** For `C=C[C@@]1(C)CCC2=C(C(=O)O[C@]23CCCC(C)(C)[C@@H]3C(=O)O[C@@H]2O[C@H](CO)[C@@H](O)[C@H](O)[C@H]2O)[C@@H]1O`, which inhibition is on record?
**A.** The inhibition was “inactive”.

**Q.** For `C=C[C@@]1(C)CCC2=C(C(=O)O[C@]23CCCC(C)(C)[C@@H]3C(=O)O)[C@@H]1O`, which inhibition is on record?
**A.** Its inhibition is “inactive”.

**Q.** `C=C[C@]1(C)C=C2[C@@H](O)[C@@]3(O)OC(=O)[C@@]4(CCCC(C)(C)[C@H]34)[C@@]2(O)CC1` was tested. Which inhibition did it give?
**A.** Its inhibition is “inactive”.

**Q.** How did the inhibition turn out when `C=C[C@]1(C)C=C2C(=O)O[C@@]34CCCC(C)(C)[C@@H]3C(=O)O[C@@]24CC1` was run?
**A.** The inhibition was “inactive”.
